Yeast superoxide: lowers age-related superoxide in aged yeast cells; S. cerevisiae aged cells, superoxide DHE fluorescence; active compounds read low; superoxide response (% of plate mean), % at 10 µM; 330,000 tested, 0.18% active;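 active = superoxide response under a set limit, about three screen SD below normal, cut at about 65% in these data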;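 also: yeast aged for seven days with compound at 30 °C before DHE staining; 100% = average MFI of all compound-treated wells on the plate with controls excluded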
SMARCA2 act: activators of SMARCA2 function | activation, % at 9.1 µM | 370,000 tested, 1% active | MG213 cells, MMTV-luciferase reporter, dexamethasone, overnight; in the data active = activation above about 7.8%;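 also: 0% = vehicle wells and 100% = reference activator wells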
Lipid droplet: modulators of hepatic lipid droplet formation. 240,000 tested, 0.4% active. AID 1656. inhibition, % at 6.5 µM. AML12 mouse hepatocytes, oleate lipid droplets, BODIPY imaging;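 active = lipid droplet intensity inhibited by at least 50%, with more than 500 cells counted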
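Test system: AML12 mouse liver cells; schedule: overnight exposure; technique: high-content imaging of BODIPY-stained droplets and DAPI nuclei; read-out: % inhibition of corrected integrated BODIPY droplet signal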
SR-BI DiI inh: blocks mouse SR-BI lipid uptake from DiI-HDL; Q61009; ldlA[mSR-BI] CHO cells, DiI-HDL uptake fluorescence, 3 h; inhibition, % at 12.5 µM; 320,000 tested, 0.96% active;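 active = mean replicate inhibition of at least 70% and a set share of replicates each scoring 70 or more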;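 also: 0% = median of neutral control wells and 100% = median of positive control wells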
AHR activator: human AHR activation. P35869. AHR-responsive luciferase reporter cells, luminescence. activation, % at 5 µM. 320,000 tested, 2.5% active. AID 2796; in the data active = activation above about 47%;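 also: 0% = vehicle wells and 100% = reference agonist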
Target sequence (P35869 whole entry, looked up): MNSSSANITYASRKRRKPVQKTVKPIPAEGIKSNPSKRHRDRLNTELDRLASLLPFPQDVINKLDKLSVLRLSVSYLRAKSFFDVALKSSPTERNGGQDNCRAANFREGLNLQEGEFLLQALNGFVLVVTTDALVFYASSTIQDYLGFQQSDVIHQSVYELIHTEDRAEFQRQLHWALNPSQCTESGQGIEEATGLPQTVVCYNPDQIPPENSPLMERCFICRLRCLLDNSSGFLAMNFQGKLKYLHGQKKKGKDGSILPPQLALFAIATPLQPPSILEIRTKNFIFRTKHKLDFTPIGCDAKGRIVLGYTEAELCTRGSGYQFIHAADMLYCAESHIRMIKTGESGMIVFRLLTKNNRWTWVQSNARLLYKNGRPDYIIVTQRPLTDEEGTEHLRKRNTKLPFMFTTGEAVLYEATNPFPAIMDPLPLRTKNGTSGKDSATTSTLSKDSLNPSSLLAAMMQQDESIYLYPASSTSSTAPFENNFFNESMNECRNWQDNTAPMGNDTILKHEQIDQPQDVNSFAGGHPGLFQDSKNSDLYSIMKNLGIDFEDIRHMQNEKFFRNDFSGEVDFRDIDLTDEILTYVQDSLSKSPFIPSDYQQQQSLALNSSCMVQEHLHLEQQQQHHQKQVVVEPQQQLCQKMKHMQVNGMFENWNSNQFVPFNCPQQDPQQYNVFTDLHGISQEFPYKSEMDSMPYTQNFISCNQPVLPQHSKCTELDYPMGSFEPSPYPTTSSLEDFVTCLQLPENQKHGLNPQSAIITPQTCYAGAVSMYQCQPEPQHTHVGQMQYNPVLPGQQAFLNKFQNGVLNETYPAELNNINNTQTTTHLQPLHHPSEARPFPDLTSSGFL
SR-BI DiI-HDL act: activators of SR-BI mediated HDL lipid uptake; CHO ldlA[mSR-BI] cells, DiI-HDL uptake fluorescence, 3 h; 100 = double the neutral-control signal; activation, % at 12.5 µM; 320,000 tested, 0.096% active;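 active = mean replicate activation of at least 60% and every replicate at or above 60%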;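 also: 0% = median plate neutral-control signal and 100% = twice that signal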
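Material: SR-BI-overexpressing, LDLR-lacking CHO cells | Dosing: Single compound concentration, delivered by pin transfer | Probe or stimulus: Labelled HDL, 10 µg/mL | Signal: Bottom-read cell fluorescence after medium removal, ex 550/em 595 nm | Schedule: 3 h, 37 °C | Evaluation: HDL uptake via cellular fluorescence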
An asterisk follows results filed as active; . = not tested or not shown. The list is not random: actives were taken first. Their share in the collection is about 4.3%.

SMILES | Yeast superoxide | SMARCA2 act | Lipid droplet | SR-BI DiI inh | AHR activator | SR-BI DiI-HDL act
Cc1ccc(/C=N\NC(=O)c2cncc(Br)c2)o1 | 101.9 | 2.8 | 0.5 | 0.8 | 63.6* | -0.8
COc1ccc(-c2cn3cccc(C)c3n2)cc1F | 103.3 | 6.7 | -3.4 | 19.8 | 69.8* | -19.8
C/C(=N\Nc1nc(C)c(C)s1)c1ccc([N+](=O)[O-])cc1 | 100.2 | -1.4 | . | 81.0* | 1.8 | -81.0
COc1cc(NC(=S)NCCc2c[nH]c3ccccc23)c(OC)cc1Cl | 114.8 | -3.6 | -15.1 | 73.3* | 3.0 | -73.3
COCCn1c(SCC(=O)Nc2ccc(F)cc2)nc2c([nH]c3ccccc32)c1=O | 102.1 | -2.8 | -14.9 | 7.1 | 13.7 | -7.1
CC/C(=N/NC(=O)c1ccc2c(c1)OCO2)c1ccccc1O | 92.1 | -2.2 | . | 99.7* | 10.6 | -99.7
CN1CC(C(=O)O)Cc2c1ccc1ccccc21 (configuration not stated) | 101.8 | 2.7 | 1.6 | -22.2 | 53.5* | 22.2
O=C(Nc1ccccc1C(=O)O)c1cccc(NC(=O)c2ccccc2Cl)c1 | 122.2 | -1.2 | 9.5 | 34.0 | 2.5 | -34.0
O=C(Nc1ccccc1)c1nc[nH]c1C(=O)NCCCCNC(=O)c1[nH]cnc1C(=O)Nc1ccccc1 | 101.9 | -0.7 | . | 3.5 | 19.3 | -4.1
O=C(Nc1cccc(S(=O)(=O)NCc2ccco2)c1)c1cc(-c2ccc(F)cc2)nc2ccccc12 | 102.2 | -3.1 | -26.3 | 73.7* | 5.8 | -73.7
Cc1[nH]n(-c2ccc(Br)cc2)c(=O)c1/C=N/NC(=O)c1ccccc1 | 120.0 | 5.0 | 2.3 | 136.4* | . | -136.4
Cc1ccc(NC(=O)CSc2nc3c([nH]c4ccccc43)c(=O)n2C)cc1 | 113.8 | 0.9 | -10.1 | 40.4 | 59.9* | -40.4
O=C(C1CCCN1S(=O)(=O)c1cccc([N+](=O)[O-])c1)N1CCN(c2ccccc2)CC1 (configuration not stated) | . | 0.4 | . | . | . | .
COc1cc(/C=c2\sc3n(c2=O)CCCN=3)ccc1O | 90.5 | 4.0 | . | -0.3 | 1.4 | 0.3
O=C(Cn1cnc2ccccc2c1=O)Nc1ccc(S(=O)(=O)N2CCOCC2)cc1 | 103.0 | -4.5 | 2.7 | -1.4 | 47.5* | 1.4
CCc1ccc(NC(=O)c2cc(S(=O)(=O)N3CCCC3)c[nH]2)cc1 | 103.2 | . | -0.5 | -4.7 | 22.8 | 4.7
CC1=NN(c2nc(-c3ccc(Cl)cc3)cs2)C(=O)C1 | 99.2 | 3.8 | . | 26.4 | 7.4 | -26.4
COC(=O)[C@]12CCCCC=C1N(Cc1ccc(OC)cc1)C(=O)[C@@H]2CC(=O)NCC12CC3CC(CC(C3)C1)C2 | . | -1.2 | . | . | . | .
COc1cccc(/C=N/Nc2ncnc3scc(-c4ccccc4)c23)c1O | 75.9 | -0.1 | -87.5 | 115.2* | 3.1 | -115.3
O=C(N/N=C/c1ccc2cccc(OCc3ccccc3)c2n1)c1ccc(Br)cc1 | 97.0 | -0.1 | . | 61.7 | 68.6* | -61.7
C=CCN1[C@H](CC(C)C)COc2cc(F)ccc2S1(=O)=O | . | 1.4 | . | . | . | .
O=C(Nc1ccc(F)cc1)OCc1cn(Cc2ccccc2)nn1 | . | -1.1 | . | . | . | .
CC(C)[C@@H](CO)N1Cc2nnn(Cc3ccccc3)c2-c2ccccc2S1(=O)=O | . | -2.6 | . | . | . | .
COC1=C[C@H](C(=O)NCc2ccc(OC)cc2)C(C)C(c2ccccc2)CC1=O (some centres not stated) | . | -0.9 | . | . | . | .
Brc1ccc2ncnc(Nc3cccc4ccccc34)c2c1 | 85.0 | -3.6 | . | -14.3 | 58.8* | 14.3
SMILES | Yeast superoxide | SMARCA2 act | Lipid droplet | SR-BI DiI inh | AHR activator | SR-BI DiI-HDL act
COc1ccc(NC(=O)Nc2nnc(Cc3ccccc3)s2)cc1 | 92.3 | -2.7 | -9.2 | 1.8 | 16.1 | -1.8
COc1ccc(C(=O)NC(=S)Nc2cccnc2)cc1[N+](=O)[O-] | 47.9* | -0.4 | -31.3 | 38.3 | 59.0* | -38.3
O=C(CN1CCCCC1)Nc1nnc(-c2ccc([N+](=O)[O-])cc2)s1 | 102.2 | -4.3 | . | 41.2 | -0.4 | -41.2
O=C(N[C@H](Cc1ccccc1)C(=O)N1CCCN(Cc2ccccc2F)CC1)[C@H]1O[C@@H](n2ccc(=O)[nH]c2=O)[C@H](O)[C@@H]1O | . | -3.8 | . | . | . | .
O=C(N/N=C/c1ccc(O)cc1)c1cc(-c2ccc3c(c2)OCO3)n[nH]1 | 88.1 | 3.7 | 18.7 | 12.2 | 76.2* | -12.2
CCOc1ccccc1NC(=O)NCCc1c[nH]c2ccccc12 | 100.2 | -0.7 | -16.3 | 52.6 | 63.5* | -52.6
CN(C)S(=O)(=O)c1cccc(NC(=S)N/N=C/C2CC=CCC2)c1 (configuration not stated) | 120.2 | 1.2 | -7.4 | . | 3.5 | .
COc1ccc(O)c(CNn2c(-c3ccc(Br)cc3)nc3ccccc3c2=O)c1 | 103.3 | 0.4 | 1.4 | 4.8 | 61.6* | -4.8
O=S(=O)(Nc1cc(Sc2ncn[nH]2)c(O)c2ccccc12)c1ccccc1 | . | -12.1 | -38.7 | 39.5 | . | -39.5
COc1ccccc1NC(=O)c1ccccc1SC | 94.3 | -1.8 | 24.7 | 56.6 | 3.8 | -56.6
O=C(Nc1cccc(NC(=O)c2ccccc2Cl)c1)c1ccc([N+](=O)[O-])o1 | 123.5 | -1.4 | 2.5 | 58.7 | -6.0 | -58.7
COc1ccccc1C(=O)Nc1sc2c(c1C#N)CCC2 | 99.8 | . | 6.5 | 29.1 | 22.4 | -29.1
Brc1ccccc1-n1nnc(-c2cnc3ccccc3c2)n1 | 93.1 | 5.7 | . | 35.9 | 54.1* | -35.9
COc1ccc2[nH]c3c(NCc4ccco4)ncnc3c2c1 | 80.7 | . | . | . | 71.2* | .
O=C(CSc1nc2ccc(Cl)cc2o1)NCc1ccc2c(c1)OCO2 | 103.0 | -2.3 | -37.3 | -7.2 | 7.0 | 7.2
C#CCNC(=O)C1=C[C@@H](c2cn(C(C)=O)c3ccccc23)C[C@@H](OCc2ccc(CO)cc2)O1 | . | 0.3 | -24.4 | -7.9 | 47.3* | 7.9
CCCCN1CCc2c1nc1ccc(Br)cc1c2N | 117.0 | 4.8 | -2.8 | 7.7 | 76.3* | -7.7
COc1ccc(CNS(=O)(=O)CC2NCc3ccc(C)cc32)cc1 (configuration not stated) | . | -4.0 | . | . | . | .
CN(C(=O)c1cccc(NC(=O)Cc2ccc(NC(=O)C3CCCN(C(=O)C4CCC4)C3)cc2)c1)C1CCCCC1 (configuration not stated) | . | -1.8 | . | 87.7* | . | -87.7
COc1ccccc1C(=O)Nc1sc2c(c1C(N)=O)CCCC2 | 81.8 | 2.1 | 2.3 | 42.7 | 55.2* | -42.7

Bioassay records from PubChem.
